Measured values from article PMC12657421 (International Journal of Pharmaceutics: X, 2025).

How the values were obtained:
[1] = Equilibrium solubility, shake-flask method; format: physicochemical; details: pH 1.2, pH 4.5, pH 6.8, 37 °C
Procedure, shortened: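 Shake-flask method: excess solid stirred in 5 mL of water or pH 1.2, 4.5 or 6.8 buffer at 37 °C for 72 h. Samples were centrifuged, and the supernatant was assayed directly by HPLC using a modified Chinese Pharmacopoeia method.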

[2] = In vitro powder dissolution in pH 6.8 and pH 7.0 media; format: physicochemical
Procedure, shortened: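 60 mg emodin, or an equivalent amount of cocrystal, added to 900 mL of pH 6.8 or pH 7.0 medium at 37 °C with propeller at 100 rpm. Autosampled 1 mL at 10–720 min (nine points), centrifuged 13,400 rpm for 10 min, supernatant by HPLC. Run in triplicate.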

[3] = format: in vivo, Sprague Dawley rats
Procedure, shortened: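 Male SD rats (250 ± 20 g), acclimated one week, n = 6 per group, oral single dose. Plasma separated at 4 °C, stored −80 °C, acetonitrile-precipitated with chrysophanol internal standard and diluted with water. Emodin quantified by HPLC-MS/MS, C18 column at 40 °C, triple quadrupole.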

[4] = ref NIST (National Institute of Standards and Technology, n.d); cited from earlier work
[5] = male, Sprague Dawley, rat, plasma, po, 100 mg/kg

| Solubility in purified water and three other media [1] | Apparent dissolution (detectability) [2] | AUC(0-inf) [3, 5] | AUC(0-t) [3, 5] | Cmax [3, 5] | MRT inf [3, 5] | MRT last [3, 5] | Tmax [3, 5] | half-life [3, 5] | CLz ([3]; rats, oral, EMO 100 mg/kg or equimolar cocrystal, plasma EMO, n = 6) | Compound | Sublimation enthalpy [4] |
| --- | --- | --- | --- | --- | --- | --- | --- | --- | --- | --- | --- |
| negligible solubility | undetectability | 33400 ng·h/mL | 2370 ± 947 ng·h/mL | 274 ± 160 ng/mL | 5.9 ± 5.41 h | 10.3 ± 1.94 h | 11 ± 1.67 h | 4.13 ± 1.97 h | 4 ± 3 mL/h/kg | Cc1cc(O)c2c(c1)C(=O)c1cc(O)cc(O)c1C2=O [EMO, Emodin] | – |
| – | – | – | – | – | – | – | – | – | – | Cc1nc(C)c(C)nc1C [TMP, Tetramethylpyrazine] | 22.6 kcal/mol |
